Results published in ChEMBL document CHEMBL6182837, “Discovery and biological evaluation of nitrofuranyl-pyrazolopyrimidine hybrid conjugates as potent antimicrobial agents targeting Staphylococcus aureus and methicillin-resistant S. aureus” (RSC Med Chem, 2025).
≈ marks a conversion by molar mass, not a printed value. Calls of active or inactive are those of the source. No cut-off for these calls is given here.

What was measured:
Staphylococcus aureus [1] = assay: Induction of morphological disruption in Staphylococcus aureus ATCC 29213 at 1 to 2 times MIC incubated for 2 to 6 hrs by SEM analysis; type: functional, organism-based; details: time 2-6 hrs
How it was run: (§1)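 Bacteria incubated for 2 h and 6 h at 1×, 2× and 4× MIC, with vancomycin and daptomycin at 1× and 2× MIC and untreated cells; cell morphology imaged by scanning electron microscopy.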

Staphylococcus aureus [2] = assay: Antibacterial activity against Staphylococcus aureus SA-K2192 overexpressing TetK by Alamar blue staining based analysis; type: functional
Staphylococcus aureus [3] = assay: Antibacterial activity against Ciprofloxacin-sensitive Staphylococcus aureus […] by Alamar blue staining based analysis; type: functional
Staphylococcus aureus [4] = assay: Disruption of cell membrane integrity in Staphylococcus aureus ATCC 29213 assessed as red fluorescence at 2 times MIC incubated for 2.5 hrs by DAPI/PI staining based fluorescence microscopy; type: functional, organism-based
How it was run: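 Bacteria treated at 1× and 2× MIC, with vancomycin 2× MIC as control and an untreated blank; stained with DAPI (all cells) and propidium iodide (membrane-damaged cells); imaged by fluorescence microscopy, red PI signal taken as membrane damage.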

Staphylococcus aureus [5] = assay: Disruption of pre-formed biofilms of methicillin-resistant Staphylococcus aureus ATCC 15187 at 4 to 6 times MIC incubated for 24 hrs by absorbance based method relative to control; type: functional
Staphylococcus aureus [6] = assay: Induction of morphological disruption in methicillin-resistant Staphylococcus aureus ATCC 15187 at 1 to 2 times MIC incubated for 2 to 6 hrs by SEM analysis; type: functional, organism-based; details: time 2-6 hrs; how it was run: as §1
Staphylococcus aureus [7] = assay: Antibacterial activity against Staphylococcus aureus SA-K2191 overexpressing MsrA by Alamar blue staining based analysis; type: functional
Staphylococcus aureus [8] = assay: Antibacterial activity against Staphylococcus aureus SA-1199B overexpressing NorA by Alamar blue staining based analysis; type: functional
Staphylococcus aureus [9] = assay: Inhibition of biofilm formation of methicillin-resistant Staphylococcus aureus ATCC 15187 at 0.5 times MIC incubated for 27 hrs by absorbance based method; type: functional, organism-based
Staphylococcus aureus [10] = assay: Disruption of pre-formed biofilms of Staphylococcus aureus ATCC 29213 at 4 to 6 times MIC incubated for 24 hrs by absorbance based method relative to control; type: functional
Staphylococcus aureus [11] = assay: Inhibition of biofilm formation of Staphylococcus aureus ATCC 29213 at 0.5 times MIC incubated for 27 hrs by absorbance based method; type: functional, organism-based
Staphylococcus aureus [12] = assay: Antibacterial activity against methicillin-resistant Staphylococcus aureus ATCC 15187 infected in male […] mouse assessed as reduction in bacterial load in lung at 50 mg/kg measured after 24 hrs by colony counting method; type: functional, organism-based
How it was run: (§2)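 Mouse peritonitis model: 0.1 ml MRSA suspension (10^8 CFU ml−1) given intraperitoneally; treatment intraperitoneal at 50 or 100 mg kg−1 at 2 and 5 h post-infection, with saline and vancomycin (50 mg kg−1) controls; killed at 24 h; kidney and lung homogenates plated on Mueller–Hinton agar with 20 μg ml−1 ciprofloxacin, 24 h; CFU ml−1; unpaired t-test.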

Staphylococcus aureus [13] = assay: Antibacterial activity against methicillin-resistant Staphylococcus aureus ATCC 15187 infected in male […] mouse assessed as reduction in bacterial load in kidney at 50 mg/kg measured after 24 hrs by colony counting method; type: functional, organism-based; how it was run: as §2

CN[C@H](CC(C)C)C(=O)N[C@H]1C(=O)N[C@@H](CC(N)=O)C(=O)N[C@H]2C(=O)N[C@H]3C(=O)N[C@H](C(=O)N[C@H](C(=O)O)c4cc(O)cc(O)c4-c4cc3ccc4O)[C@H](O)c3ccc(c(Cl)c3)Oc3cc2cc(c3O[C@@H]2O[C@H](CO)[C@@H](O)[C@H](O)[C@H]2O[C@H]2C[C@](C)(N)[C@H](O)[C@H](C)O2)Oc2ccc(cc2Cl)[C@H]1O [VANCOMYCIN]
Activity (Staphylococcus aureus [1]): Active
MIC (Staphylococcus aureus [2]): 0.56 µg/mL (≈ 0.386 µM)
MIC (Staphylococcus aureus [3]): 0.25 µg/mL (≈ 0.173 µM)
Activity (Staphylococcus aureus [4]): Active
Activity (Staphylococcus aureus [5]): 40%
Activity (Staphylococcus aureus [6]): Active
MIC (Staphylococcus aureus [7]): 0.25 µg/mL (≈ 0.173 µM)
MIC (Staphylococcus aureus [8]): 0.25 µg/mL (≈ 0.173 µM)
inhibition (Staphylococcus aureus [9]): inactive
Activity (Staphylococcus aureus [10]): 40%
inhibition (Staphylococcus aureus [11]): inactive
Activity (Staphylococcus aureus [12]): Active
Activity (Staphylococcus aureus [13]): Active
